Data reported in PMC10975593 (ACS Omega, 2024).

Columns and labels:
K-562 = assay: NCI 60-cell line screen; type: cell-based, human; conditions: for GI50 / IC50 / CC50: Homo sapiens; for GI50 / IC50: K562; for CC50: K562, read-out: LC50; for TGI: K-562, leukemia
MCF-7 = assay: NCI 60-cell line screen; type: cell-based, human; conditions: for GI50 / IC50 / CC50: Homo sapiens; for GI50 / IC50: MCF7; for CC50: MCF7, read-out: LC50; for TGI: MCF-7, breast cancer
U251 = assay: NCI 60-cell line screen; type: cell-based, human; conditions: for GI50 / IC50 / CC50: Homo sapiens; for GI50 / IC50: U-251; for CC50: U-251, read-out: LC50; for TGI: U251, CNS cancer
Summary of the method: (§1)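 Test compounds were submitted to the National Cancer Institute and run under NCI's standard 60-cell-line protocols. Read-outs were taken from percent-growth versus log-concentration curves.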

HL-60(TB) [1] = assay: cells; conditions: Homo sapiens; for GI50 / IC50: HL-60; for CC50: HL-60, read-out: LC50
SK-OV-3 = assay: NCI 60-cell line screen; type: cell-based, human; conditions: for GI50 / IC50 / CC50: Homo sapiens; for GI50 / IC50: SK-OV-3; for CC50: SK-OV-3, read-out: LC50; for TGI: SK-OV-3, ovarian cancer
Summary of the method: as §1

SK-MEL-28 = assay: NCI 60-cell line screen; type: cell-based, human; conditions: for GI50 / IC50 / CC50: Homo sapiens; for GI50 / IC50: SK-MEL-28; for CC50: SK-MEL-28, read-out: LC50; for TGI: SK-MEL-28, melanoma
Summary of the method: as §1

NCI-H23 = assay: NCI 60-cell line screen; type: cell-based, human; conditions: for GI50 / IC50 / CC50: Homo sapiens; for GI50 / IC50: NCI-H23; for CC50: NCI-H23, read-out: LC50; for TGI: NCI-H23, non-small cell lung cancer
MOLT-4 = assay: NCI 60-cell line screen; type: cell-based, human; conditions: for GI50 / IC50 / CC50: Homo sapiens; for GI50 / IC50: MOLT-4; for CC50: MOLT-4, read-out: LC50; for TGI: MOLT-4, leukemia
HL-60(TB) [2] = conditions: leukemia
HCT-15 = assay: NCI 60-cell line screen; type: cell-based, human; conditions: for TGI: HCT-15, colon cancer; for GI50 / IC50 / CC50: Homo sapiens; for GI50 / IC50: HCT-15; for CC50: HCT-15, read-out: LC50
MDA-MB-468 = assay: NCI 60-cell line screen; type: cell-based, human; conditions: for GI50 / IC50 / CC50: Homo sapiens; for GI50 / IC50: MDA-MB-468; for CC50: MDA-MB-468, read-out: LC50; for TGI: MDA-MB-468, breast cancer
IGROV1 = assay: NCI 60-cell line screen; type: cell-based, human; conditions: for GI50 / IC50 / CC50: Homo sapiens; for GI50 / IC50: IGROV-1; for CC50: IGROV-1, read-out: LC50; for TGI: IGROV1, ovarian cancer
MALME-3M = assay: NCI 60-cell line screen; type: cell-based, human; conditions: for GI50 / IC50 / CC50: Homo sapiens, Malme-3M; for CC50: read-out: LC50; for TGI: MALME-3M, melanoma
UO-31 = assay: NCI 60-cell line screen; type: cell-based, human; conditions: for GI50 / IC50 / CC50: Homo sapiens; for GI50 / IC50: UO-31; for CC50: UO-31, read-out: LC50; for TGI: UO-31, renal cancer
Summary of the method: as §1

OVCAR-4 = assay: NCI 60-cell line screen; type: cell-based, human; conditions: for GI50 / IC50 / CC50: Homo sapiens; for GI50 / IC50: OVCAR-4; for CC50: OVCAR-4, read-out: LC50; for TGI: OVCAR-4, ovarian cancer
CCRF-CEM = assay: NCI 60-cell line screen; type: cell-based, human; conditions: for GI50 / IC50 / CC50: Homo sapiens; for CC50: read-out: LC50; for TGI: leukemia
OVCAR-8 = assay: NCI 60-cell line screen; type: cell-based, human; conditions: for GI50 / IC50 / CC50: Homo sapiens; for GI50 / IC50: OVCAR-8; for CC50: OVCAR-8, read-out: LC50; for TGI: OVCAR-8, ovarian cancer
Summary of the method: as §1

HOP-92 = assay: NCI 60-cell line screen; type: cell-based, human; conditions: for TGI: HOP-92, non-small cell lung cancer; for GI50 / IC50 / CC50: Homo sapiens; for GI50 / IC50: HOP-92; for CC50: HOP-92, read-out: LC50
Fibro cell line = assay: % inhibition on normal cell line; type: cell-based; conditions: for inhibition at 10 µM: read-out: %inhibition at 10 μM; for inhibition at 100 µM: read-out: %inhibition at 100 μM
OVCAR-5 = assay: NCI 60-cell line screen; type: cell-based, human; conditions: for GI50 / IC50 / CC50: Homo sapiens; for GI50 / IC50: OVCAR-5; for CC50: OVCAR-5, read-out: LC50; for TGI: OVCAR-5, ovarian cancer
Summary of the method: as §1

HS 578T = assay: NCI 60-cell line screen; type: cell-based, human; conditions: for TGI: HS 578T, breast cancer; for GI50 / IC50 / CC50: Homo sapiens, Hs-578T; for CC50: read-out: LC50
PC-3 = assay: NCI 60-cell line screen; type: cell-based, human; conditions: for GI50 / IC50 / CC50: Homo sapiens; for GI50 / IC50: PC-3; for CC50: PC-3, read-out: LC50; for TGI: PC-3, prostate cancer
Summary of the method: as §1

HCC-2998 = assay: NCI 60-cell line screen; type: cell-based, human; conditions: for TGI: HCC-2998, colon cancer; for GI50 / IC50 / CC50: Homo sapiens; for GI50 / IC50: HCC 2998; for CC50: HCC 2998, read-out: LC50
Staphylococcus aureus = assay: Disc diffusion antimicrobial test; type: cell-based; conditions: Staphylococcus aureus, 24 h, read-out: zone of inhibition (diameter of inhibition)
Summary of the method: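 Disc diffusion on nutrient agar, test compound at 100 μg/mL with DMSO as solvent. Plates incubated at 37 °C for 24 h after inoculation, then zone of inhibition measured and compared with standards. Controls were DMSO, amoxicillin, ciprofloxacin and tetracycline.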

A498 = assay: NCI 60-cell line screen; type: cell-based, human; conditions: for TGI: A498, renal cancer; for GI50 / IC50 / CC50: Homo sapiens; for GI50 / IC50: A498; for CC50: A498, read-out: LC50
NCI-H226 = assay: NCI 60-cell line screen; type: cell-based, human; conditions: for GI50 / IC50 / CC50: Homo sapiens; for GI50 / IC50: NCI-H226; for CC50: NCI-H226, read-out: LC50; for TGI: NCI-H226, non-small cell lung cancer

## O=C(CNc1ccc([N+](=O)[O-])cc1)Nc1nc2ccccc2s1 [OMS5, N-(1,3-benzothiazol-2-yl)-2-(4-nitroanilino)acetamide]
K-562
  GI50: 0.5 µM
  IC50: 0.6 µM
  CC50: > 100 µM
  TGI: 100 µM
MCF-7
  GI50: 0.4 µM
  IC50: 0.5 µM
  CC50: 74.1 µM
  TGI: 10 µM
U251
  GI50: 0.9 µM
  IC50: 1.7 µM
  CC50: 41.7 µM
  TGI: 12 µM
HL-60(TB) [1]
  GI50: 0.8 µM
  IC50: 2.5 µM
  CC50: > 100 µM
SK-OV-3
  GI50: 1.3 µM
  IC50: 5.2 µM
  CC50: > 100 µM
  TGI: 6.8 µM
SK-MEL-28
  GI50: 1.6 µM
  IC50: 3 µM
  CC50: 6.9 µM
  TGI: 3.3 µM
NCI-H23
  GI50: 1 µM
  IC50: 2.1 µM
  CC50: 7.8 µM
  TGI: 2.8 µM
MOLT-4
  GI50: 0.4 µM
  IC50: 0.6 µM
  CC50: > 100 µM
  TGI: 12 µM
HL-60(TB) [2]
  TGI: 14 µM
HCT-15
  TGI: 3.7 µM
  GI50: 0.5 µM
  IC50: 0.7 µM
  CC50: 28.8 µM
MDA-MB-468
  GI50: 0.4 µM
  IC50: 1.8 µM
  CC50: 5.3 µM
  TGI: 1.8 µM
IGROV1
  GI50: 0.8 µM
  IC50: 1.8 µM
  CC50: > 100 µM
  TGI: 12 µM
MALME-3M
  GI50: 1.1 µM
  IC50: 2.1 µM
  CC50: 5 µM
  TGI: 2.3 µM
UO-31
  GI50: 0.5 µM
  IC50: 1.3 µM
  CC50: 26.9 µM
  TGI: 3.8 µM
OVCAR-4
  GI50: 1 µM
  IC50: 3 µM
  CC50: 40.7 µM
  TGI: 5.1 µM
CCRF-CEM
  GI50: 0.9 µM
  IC50: 2.3 µM
  CC50: > 100 µM
  TGI: 50 µM
OVCAR-8
  GI50: 0.6 µM
  IC50: 0.9 µM
  CC50: > 100 µM
  TGI: 22 µM
HOP-92
  TGI: 10 µM
  GI50: 2.3 µM
  IC50: 12 µM
  CC50: 63.1 µM
Fibro cell line
  inhibition at 10 µM: 57.9%
  inhibition at 100 µM: 67.1%
OVCAR-5
  GI50: 1 µM
  IC50: 2.5 µM
  CC50: 46.8 µM
  TGI: 5.4 µM
HS 578T
  TGI: 5.6 µM
  GI50: 1.6 µM
  IC50: 5.9 µM
  CC50: 93.3 µM
PC-3
  GI50: 1.6 µM
  IC50: 2.8 µM
  CC50: > 100 µM
  TGI: 45 µM
HCC-2998
  TGI: 2.2 µM
  GI50: 0.9 µM
  IC50: 1.6 µM
  CC50: 5.3 µM
Staphylococcus aureus
  zone of inhibition at 100 µg/mL: 0 mm
A498
  TGI: 6.5 µM
  GI50: 1.4 µM
  IC50: 7.2 µM
  CC50: 28.8 µM
NCI-H226
  GI50: 0.6 µM
  IC50: 3 µM
  CC50: > 100 µM
  TGI: 4.9 µM

## O=C(CN1CCN(CC(=O)Nc2nc3ccccc3s2)CC1)Nc1ccc([N+](=O)[O-])cc1 [OMS14, N-(benzo[d]thiazol-2-yl)-2-(4-(2-((4-nitrophenyl)amino)-2-oxoethyl)piperazin-1-yl)acetamide]
K-562
  GI50: 2.6 µM
  IC50: 3 µM
  CC50: > 100 µM
  TGI: 100 µM
MCF-7
  GI50: 2.8 µM
  IC50: 4.1 µM
  CC50: 61.7 µM
  TGI: 7.8 µM
U251
  GI50: 2.6 µM
  IC50: 3.5 µM
  CC50: 50.1 µM
  TGI: 11.0 µM
HL-60(TB) [1]
  GI50: 2.5 µM
  IC50: 4.4 µM
  CC50: 81.3 µM
SK-OV-3
  GI50: 2.2 µM
  IC50: 6.6 µM
  CC50: > 100 µM
  TGI: 8.1 µM
SK-MEL-28
  GI50: 2.1 µM
  IC50: 4 µM
  CC50: 23.4 µM
  TGI: 6.2 µM
NCI-H23
  GI50: 1.6 µM
  IC50: 3.2 µM
  CC50: 8.9 µM
  TGI: 3.8 µM
MOLT-4
  GI50: 1.1 µM
  IC50: 2.5 µM
  CC50: > 100 µM
  TGI: 9.5 µM
HL-60(TB) [2]
  TGI: 7.6 µM
HCT-15
  TGI: 3.7 µM
  GI50: 1.7 µM
  IC50: 2.8 µM
  CC50: 7.9 µM
MDA-MB-468
  GI50: 1.5 µM
  IC50: 3.2 µM
  CC50: 7.1 µM
  TGI: 3.2 µM
IGROV1
  GI50: 1.9 µM
  IC50: 3.3 µM
  CC50: 47.9 µM
  TGI: 4.6 µM
MALME-3M
  GI50: 3 µM
  IC50: 6.6 µM
  CC50: 35.5 µM
  TGI: 9.3 µM
UO-31
  GI50: 1.3 µM
  IC50: 2.5 µM
  CC50: 8.5 µM
  TGI: 3.3 µM
OVCAR-4
  GI50: 2.4 µM
  IC50: 5.2 µM
  CC50: 75.9 µM
  TGI: 8.3 µM
CCRF-CEM
  GI50: 2.5 µM
  IC50: 4 µM
  CC50: > 100 µM
  TGI: 17.4 µM
OVCAR-8
  GI50: 1.4 µM
  IC50: 2.4 µM
  CC50: > 100 µM
  TGI: 4.3 µM
HOP-92
  TGI: 8.3 µM
  GI50: 2.3 µM
  IC50: 9.1 µM
  CC50: 89.1 µM
Fibro cell line
  inhibition at 10 µM: 49.4%
  inhibition at 100 µM: 70.5%
OVCAR-5
  GI50: 1.5 µM
  IC50: 3.2 µM
  CC50: 57.5 µM
  TGI: 4.8 µM
HS 578T
  TGI: 8.5 µM
  GI50: 2.4 µM
  IC50: 8.9 µM
  CC50: > 100 µM
PC-3
  GI50: 3 µM
  IC50: 4.4 µM
  CC50: > 100 µM
  TGI: 20.9 µM
HCC-2998
  TGI: 3.9 µM
  GI50: 1.7 µM
  IC50: 3.1 µM
  CC50: 8.9 µM
Staphylococcus aureus
  zone of inhibition at 100 µg/mL: 15 mm
A498
  TGI: 3.7 µM
  GI50: 1.7 µM
  IC50: 3.8 µM
  CC50: 7.9 µM
NCI-H226
  GI50: 1.4 µM
  IC50: 3.5 µM
  CC50: > 100 µM
  TGI: 4.2 µM
